ChEMBL document CHEMBL1806360, “Synthesis and biological evaluation of conformationally flexible as well as restricted dimers of monastrol and related dihydropyrimidones” (Eur J Med Chem, 2011)
≈ marks a conversion by molar mass, not a printed value. Calls of active or inactive are those of the source. The rule behind the calls is not given here.

Legend:
MCF7 = test: Cytotoxicity against human MCF7 cells after 48 hrs by MTT assay; type: functional, cell-based; conditions: MCF7, 48 h
Summary of the method: (§1)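 MTT assay. Medium with 10% FBS and 2 mM L-glutamine was DMEM for A431 and Colo-205, RPMI for A549, and MEM for MCF-7. Cultures were preincubated 24 h at 37 °C, 5% CO2. 1 × 10⁴ cells (trypan blue count) were exposed to 200, 100, 50, 25 and 10 concentration levels for 48 h at 37 °C. MTT was added for 4 h, formazan dissolved in DMSO, and A570 read. IC50 was curve-fitted from viability versus untreated cells, three experiments.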

HT-29 = test: Cytotoxicity against human HT-29 cells after 48 hrs by MTT assay; type: functional, cell-based; conditions: HT-29, 48 h
Nucleic Acid = test: Binding affinity to calf thymus DNA assessed as change in melting temperature at compound to DNA ratio of 1:5 after 18 hrs at pH 7; type: nucleic-acid assay; conditions: Bos taurus
Summary of the method: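 Thermal melting of calf thymus DNA in 10 mM sodium phosphate with 1 mM Na2EDTA, pH 7.00. Compound was added from DMSO stock at a fixed 1:5 compound:DNA molar ratio. The mix was incubated 18 h at 37 °C, then A260 was monitored while heating at 1 °C/min over 40–90 °C. ΔTm is relative to DNA alone.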

A-431 = test: Cytotoxicity against human A431 cells after 48 hrs by MTT assay; type: functional, cell-based; conditions: A-431, 48 h; summary of the method: as §1
A549 = test: Cytotoxicity against human A549 cells after 48 hrs by MTT assay; type: functional, cell-based; conditions: A549, 48 h; summary of the method: as §1
COLO 205 = test: Cytotoxicity against human COLO205 cells after 48 hrs by MTT assay; type: functional, cell-based; conditions: COLO 205, 48 h; summary of the method: as §1
Escherichia coli [1] = test: Antibacterial activity against Escherichia coli assessed as zone of inhibition at 50 ug/ml by agar plate method; type: functional, organism-based
Summary of the method: (§2)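 Well diffusion on Mueller-Hinton agar. Inoculum from 3–5 colonies was grown in nutrient broth and adjusted to 0.5 McFarland (about 1 × 10⁸ CFU/mL), then swabbed over the plate. Compounds were dissolved in DMSO and added to duplicate 6 mm wells. Plates were incubated 18 h at 37 °C, and inhibition zone diameter was read to the nearest mm. Ciprofloxacin was the positive control and DMSO the negative control.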

[2] = test system: Staphylococcus epidermidis; test: Antibacterial activity against Staphylococcus epidermidis assessed as zone of inhibition at 50 ug/ml by agar plate method; type: functional, organism-based; summary of the method: as §2
Escherichia coli [3] = test: Antibacterial activity against Escherichia coli assessed as zone of inhibition at 100 ug/ml by agar plate method; type: functional; conditions: read-out: IZ; summary of the method: as §2
[4] = test system: Staphylococcus epidermidis; test: Antibacterial activity against Staphylococcus epidermidis assessed as zone of inhibition at 100 ug/ml by agar plate method; type: functional; conditions: read-out: IZ; summary of the method: as §2
Klebsiella pneumoniae [5] = test: Antibacterial activity against Klebsiella pneumoniae assessed as zone of inhibition at 100 ug/ml by agar plate method; type: functional; conditions: read-out: IZ; summary of the method: as §2
Klebsiella pneumoniae [6] = test: Antibacterial activity against Klebsiella pneumoniae assessed as zone of inhibition at 50 ug/ml by agar plate method; type: functional, organism-based; summary of the method: as §2
Staphylococcus aureus = test: Antibacterial activity against Staphylococcus aureus assessed as zone of inhibition at 100 ug/ml by agar plate method; type: functional; conditions: read-out: IZ; summary of the method: as §2
Bacillus subtilis [7] = test: Antibacterial activity against Bacillus subtilis assessed as zone of inhibition at 50 ug/ml by agar plate method; type: functional, organism-based; summary of the method: as §2
Bacillus subtilis [8] = test: Antibacterial activity against Bacillus subtilis assessed as zone of inhibition at 100 ug/ml by agar plate method; type: functional; conditions: read-out: IZ; summary of the method: as §2
Pseudomonas aeruginosa = test: Antibacterial activity against Pseudomonas aeruginosa assessed as zone of inhibition at 100 ug/ml by agar plate method; type: functional; conditions: read-out: IZ; summary of the method: as §2

SMILES | IC50 (MCF7) [µg/mL] | IC50 (HT-29) [µg/mL] | ΔTm (Nucleic Acid) [°C] | IC50 (A-431) [µg/mL] | IC50 (A549) [µg/mL] | IC50 (COLO 205) [µg/mL] | Activity (Escherichia coli [1]) | Activity [2] | zone of inhibition at 100 µg/mL (Escherichia coli [3]) [mm] | zone of inhibition at 100 µg/mL [4] [mm] | zone of inhibition at 100 µg/mL (Klebsiella pneumoniae [5]) [mm] | Activity (Klebsiella pneumoniae [6]) | zone of inhibition at 100 µg/mL (Staphylococcus aureus) [mm] | Activity (Bacillus subtilis [7]) | zone of inhibition at 100 µg/mL (Bacillus subtilis [8]) [mm] | zone of inhibition at 100 µg/mL (Pseudomonas aeruginosa) [mm]
COC(=O)[C@@H]1CCCN1C(=O)C1=C(C)NC(=S)NC1c1ccc(OC/C=C\COc2ccc(C3NC(=S)NC(C)=C3C(=O)N3CCC[C@H]3C(=O)OC)cc2OC)c(OC)c1 (some centres undefined) | 175 (≈ 203 µM) | > 200 | 4.1 | 183 (≈ 212 µM) | > 200 | > 200 |  |  |  |  |  |  |  |  |  | 
CCOC(=O)C1=C(C)NC(=S)NC1c1cccc(OCCCCCOc2cccc(C3NC(=S)NC(C)=C3C(=O)OCC)c2)c1 (centres undefined) | 178 (≈ 273 µM) | > 200 |  | 74 (≈ 113 µM) | > 200 | 190 (≈ 291 µM) |  |  |  |  |  |  |  |  |  | 
CCOC(=O)C1=C(C)NC(=S)NC1c1cccc(OC/C=C/COc2cccc(C3NC(=S)NC(C)=C3C(=O)OCC)c2)c1 (centres undefined) | 175 (≈ 275 µM) | > 200 | 2.5 | 185 (≈ 291 µM) | > 200 | > 200 | inactive | inactive | 10 | 18 | 8 | inactive | 8 | inactive | 12 | 15
COC(=O)[C@@H]1CCCN1C(=O)C1=C(C)NC(=S)NC1c1ccc(OCCCCCOc2ccc(C3NC(=S)NC(C)=C3C(=O)N3CCC[C@H]3C(=O)OC)cc2OC)c(OC)c1 (some centres undefined) | 55 (≈ 62.6 µM) | > 200 |  | 125 (≈ 142 µM) | 150 (≈ 171 µM) | 142 (≈ 162 µM) |  |  |  |  |  |  |  |  |  | 
CCOC(=O)C1=C(C)NC(=S)NC1c1cccc(OC/C=C\COc2cccc(C3NC(=S)NC(C)=C3C(=O)OCC)c2)c1 (centres undefined) | 49 (≈ 76.9 µM) | > 200 |  | 190 (≈ 298 µM) | 154 (≈ 242 µM) | 64 (≈ 101 µM) | inactive | inactive | 8 | 12 | 8 | inactive | 15 | inactive | 10 | 18
COC(=O)[C@@H]1CCCN1C(=O)C1=C(C)NC(=S)NC1c1cccc(OCCCCOc2cccc(C3NC(=S)NC(C)=C3C(=O)N3CCC[C@H]3C(=O)OC)c2)c1 (some centres undefined) | 128 (≈ 159 µM) | > 200 |  | 148 (≈ 184 µM) | > 200 | 154 (≈ 191 µM) |  |  |  |  |  |  |  |  |  | 
COC(=O)[C@@H]1CCCN1C(=O)C1=C(C)NC(=S)NC1c1ccc(OCCCCOc2ccc(C3NC(=S)NC(C)=C3C(=O)N3CCC[C@H]3C(=O)OC)cc2OC)c(OC)c1 (some centres undefined) | 169 (≈ 195 µM) | > 200 |  | 190 (≈ 220 µM) | > 200 | 154 (≈ 178 µM) |  |  |  |  |  |  |  |  |  | 
COC(=O)[C@@H]1CCCN1C(=O)C1=C(C)NC(=S)NC1c1cccc(OCCCCCOc2cccc(C3NC(=S)NC(C)=C3C(=O)N3CCC[C@H]3C(=O)OC)c2)c1 (some centres undefined) | 34 (≈ 41.5 µM) | > 200 |  | 159 (≈ 194 µM) | 184 (≈ 225 µM) | 71 (≈ 86.7 µM) |  |  |  |  |  |  |  |  |  | 
COC(=O)[C@@H]1CCCN1C(=O)C1=C(C)NC(=S)NC1c1ccc(OC/C=C/COc2ccc(C3NC(=S)NC(C)=C3C(=O)N3CCC[C@H]3C(=O)OC)cc2OC)c(OC)c1 (some centres undefined) | 60 (≈ 69.5 µM) | > 200 | 2.8 | 34 (≈ 39.4 µM) | 158 (≈ 183 µM) | 69 (≈ 80 µM) |  |  |  |  |  |  |  |  |  | 
O=C(O)c1cn(C2CC2)c2cc(N3CCNCC3)c(F)cc2c1=O [CIPROFLOXACIN] |  |  |  |  |  |  | inactive | inactive | 35 | 35 | 12 | inactive | 25 | inactive | 33 | 38
CCOC(=O)C1=C(C)NC(=S)NC1c1ccc(OC/C=C/COc2ccc(C3NC(=S)NC(C)=C3C(=O)OCC)cc2OC)c(OC)c1 (centres undefined) | 35 (≈ 50.2 µM) | > 200 | 3.2 | 185 (≈ 265 µM) | 165 (≈ 237 µM) | 90 (≈ 129 µM) |  |  |  |  |  |  |  |  |  | 
COC(=O)[C@@H]1CCCN1C(=O)C1=C(C)NC(=S)NC1c1cccc(OC/C=C/COc2cccc(C3NC(=S)NC(C)=C3C(=O)N3CCC[C@H]3C(=O)OC)c2)c1 (some centres undefined) | 54 (≈ 67.2 µM) | > 200 | 2.5 | 96 (≈ 120 µM) | 148 (≈ 184 µM) | 127 (≈ 158 µM) |  |  |  |  |  |  |  |  |  | 
CCOC(=O)C1=C(C)NC(=S)NC1c1ccc(OCCCCOc2ccc(C3NC(=S)NC(C)=C3C(=O)OCC)cc2OC)c(OC)c1 (centres undefined) | 178 (≈ 255 µM) | > 200 |  | 185 (≈ 265 µM) | > 200 | > 200 | inactive | inactive | 10 | 12 | 5 | inactive | 9 | inactive | 15 | 13
CCOC(=O)C1=C(C)NC(=S)NC1c1ccc(OC/C=C\COc2ccc(C3NC(=S)NC(C)=C3C(=O)OCC)cc2OC)c(OC)c1 (centres undefined) | 84 (≈ 121 µM) | > 200 |  | 170 (≈ 244 µM) | > 200 | 120 (≈ 172 µM) | inactive | inactive | 12 | 18 |  | inactive | 12 | inactive | 13 | 15
COC(=O)[C@@H]1CCCN1C(=O)C1=C(C)NC(=S)NC1c1cccc(OCCCOc2cccc(C3NC(=S)NC(C)=C3C(=O)N3CCC[C@H]3C(=O)OC)c2)c1 (some centres undefined) | 175 (≈ 221 µM) | > 200 |  | 190 (≈ 240 µM) | 175 (≈ 221 µM) | > 200 |  |  |  |  |  |  |  |  |  | 
CCOC(=O)C1=C(C)NC(=S)NC1c1cccc(OCCCCOc2cccc(C3NC(=S)NC(C)=C3C(=O)OCC)c2)c1 (centres undefined) | 186 (≈ 291 µM) | > 200 |  | > 200 | > 200 | > 200 |  |  |  |  |  |  |  |  |  | 
COC(=O)[C@@H]1CCCN1C(=O)C1=C(C)NC(=S)NC1c1ccc(OCCCOc2ccc(C3NC(=S)NC(C)=C3C(=O)N3CCC[C@H]3C(=O)OC)cc2OC)c(OC)c1 (some centres undefined) | 140 (≈ 165 µM) | > 200 |  | 165 (≈ 194 µM) | 180 (≈ 212 µM) | 92 (≈ 108 µM) |  |  |  |  |  |  |  |  |  | 
